Measurements reported in ChEMBL document CHEMBL1142654, “Partition-variant desferrithiocin analogues: organ targeting and increased iron clearance” (J Med Chem, 2005).

Tests used:
[1] = test system: Monkey; assay: Percentage of iron clearing efficiency was measured in monkey after administration at 150 umol/kg (n=4); assay type: functional
How it was run: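 Cebus apella monkeys iron-overloaded with iv iron dextran to about 500 mg Fe/kg, at least 60 days before use. Single po dose of 150 µmol/kg as solution or suspension in 40% Cremophor RH-40/water. Stool and urine collected every 24 h, from 4 days before dosing to 5 days after. Iron measured by flame atomic absorption. ICE = (2-day post-dose iron minus mean 4-day baseline) / theoretical excretion × 100. Mean ± SEM.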

[2] = Lipophilicity (Log Papp) was measured at pH 7.4; Activity expressed as the log of the fraction in the octanol layer; assay type: physicochemical; details: octanol/aqueous phase
How it was run: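 Shake-flask octanol/water distribution at pH 7.4 in 50 mM TRIS buffer, uncorrected for partial ionization. Quadruplicate samples shaken with 1-octanol overnight, layers left to settle 1-2 h before separation. Room temperature (22-24 °C), UV spectrometric read-out, value given as log of fraction in octanol layer.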

| SMILES | Activity [1] | log fraction in octanol layer [2] |
| --- | --- | --- |
| COc1ccc(C2=N[C@@H](C(=O)O)CS2)c(O)c1 | 16.2% | -0.89 |
| C[C@]1(C(=O)O)CSC(c2cccc(O)c2O)=N1 | 23.1% | -1.17 |
| O=C(O)[C@H]1CSC(c2cccc(O)c2O)=N1 | 5.8% | -1.67 |
| COc1cccc(C2=N[C@@](C)(C(=O)O)CS2)c1O | 22.5% | -1.12 |
| C[C@]1(C(=O)O)CSC(c2ccc(O)cc2O)=N1 [DEFERITRIN] | 13.4% | -1.05 |
| COc1ccc(C2=N[C@@](C)(C(=O)O)CS2)c(O)c1 | 24.4% | -0.7 |
| O=C(O)[C@H]1CSC(c2ccc(O)cc2O)=N1 | 4.2% | -1.33 |
| COc1cccc(C2=N[C@@H](C(=O)O)CS2)c1O | 15.5% | -1.52 |
